Data set [1] deals with Ancylostoma ceylanicum. Put plainly: Anthelmintic activity against Ancylostoma ceylanicum isolated from infected Syrian hamster feces assessed as survival rate at 25 ug/ml measured on day 1 relative to control. The format is functional. The settings on record: 24 h.
Data set [2] deals with Ancylostoma ceylanicum. As to the kind of experiment: Anthelmintic activity against Ancylostoma ceylanicum isolated from infected Syrian hamster feces assessed as survival rate at 25 ug/ml measured on day 2 relative to control. The format is functional. Particulars: 48 h.
In data set [3] the test system is Ancylostoma ceylanicum. As to the kind of experiment: Anthelmintic activity against Ancylostoma ceylanicum isolated from infected Syrian hamster feces assessed as survival rate at 25 ug/ml measured on day 3 relative to control. The format is functional. The settings on record: 72 h.
For data set [4], the system named is Ancylostoma ceylanicum. As to the kind of experiment: Anthelmintic activity against Ancylostoma ceylanicum isolated from infected Syrian hamster feces assessed as survival rate at 25 ug/ml measured on day 5 (reference value: >95%). The format is functional. Particulars: 120 h.
A short description of data set [5]: Effect on Syrian hamster splenocytes proliferation assessed as stimulation index by BrdU-incorporation based colorimetric analysis. The settings on record: splenocyte. The format is ADME, cell-based, Mesocricetus auratus. The essentials: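 Hamster spleens dissociated through strainers, red cells lysed, cells washed in RPMI. Plated in triplicate at 10⁵ cells per well with several doses of compound. 1% DMSO served as negative control, concanavalin A as positive control. Proliferation read by colorimetric BrdU incorporation. Index is mean OD450 of compound wells divided by mean OD450 of medium plus 1% DMSO wells, with 1 meaning no effect.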

For data set [6], the system named is Ancylostoma ceylanicum. Put plainly: Anthelmintic activity against Ancylostoma ceylanicum isolated from infected Syrian hamster feces assessed as survival rate at 25 ug/ml measured on day 4 relative to control. Particulars: 96 h. The format is functional.
Data set [7] concerns Ancylostoma ceylanicum. Put plainly: Anthelmintic activity against Ancylostoma ceylanicum isolated from infected Syrian hamster feces assessed as motility at 25 ug/ml measured on day 5. Type of data set: functional. The essentials:
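Adult worms from hamster intestine washed in RPMI with fungizone (25 μg/mL) and 20× pen/strep, held overnight at 37 °C, 5% CO2 in that medium plus 50% FBS. Compound added from DMSO stock to 1% DMSO final; 1% DMSO negative control. Motility scored on a 0–3 scale, worms stimulated by microscope light and heat and gentle manipulation.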

Data set [8] is described as follows: Toxicity in po dosed rat. Particulars: in vivo. The format is organism-based.
The test system of data set [9] is Ancylostoma ceylanicum. Put plainly: Anthelmintic activity against Ancylostoma ceylanicum isolated from infected Syrian hamster feces assessed as mortality at 10 ug/ml measured on day 3 relative to control. Type of data set: functional. Particulars: 72 h.

As to `C=CC(C)(C)c1cc([C@@H]2CC(=O)c3c(O)cc(O)c(CC=C(C)C)c3O2)c(O)cc1O`, the survival at 25 µg/mL in the data set with Ancylostoma ceylanicum [1], with Ancylostoma ceylanicum [2], with Ancylostoma ceylanicum [3], with Ancylostoma ceylanicum [4] and in the data set with Ancylostoma ceylanicum [6] was 100% in each case. In [5], the Ratio lay in the range of 0.8 to 1.
As for `C=CC(C)(C)c1cc([C@@H]2CC(=O)c3ccc(O)c(CC=C(C)C)c3O2)c(O)cc1O`, the survival at 25 µg/mL was determined as 100% in the data set on Ancylostoma ceylanicum [1]; 100% in the data set with Ancylostoma ceylanicum [2]; 100% in the data set with Ancylostoma ceylanicum [3]; 90% with Ancylostoma ceylanicum [4]; 97% with Ancylostoma ceylanicum [6]. In addition, in [5], the Ratio lay within 0.8 to 1.
As for `CC(C)=CCc1c(O)c(O)cc2c1O[C@H](c1ccc(O)cc1)CC2=O`, the survival at 25 µg/mL with Ancylostoma ceylanicum [1] was 100%; with Ancylostoma ceylanicum [2], 97%; with Ancylostoma ceylanicum [3], 90%; with Ancylostoma ceylanicum [4] it was 83%; in the data set with Ancylostoma ceylanicum [6], 83%. Further, the Ratio in data set [5] stood at 0.8.
Regarding `CC(C)=CCC/C(C)=C/Cc1c(O)ccc2c1O[C@H](c1ccc(O)cc1O)CC2=O`, the survival at 25 µg/mL in the data set on Ancylostoma ceylanicum [1] worked out at 100%; with Ancylostoma ceylanicum [2], 100%; in the data set on Ancylostoma ceylanicum [3] it was 100%; in the data set on Ancylostoma ceylanicum [4], 93%; in the data set on Ancylostoma ceylanicum [6] it was 100%. Also, the Ratio in [5] is 0.8 to 1.
Turning to `COc1ccc2c(c1)O[C@@H]1c3ccc(O)cc3OC[C@H]21`, the survival at 25 µg/mL in the data set with Ancylostoma ceylanicum [1], in the data set on Ancylostoma ceylanicum [2], in the data set on Ancylostoma ceylanicum [3], in the data set on Ancylostoma ceylanicum [4] and with Ancylostoma ceylanicum [6] was 100% in each case. For the same molecule, the Ratio in data set [5] lay in the range of 0.8 to 1.
With `CC(C)=CCc1c(O)ccc2c1O[C@H](c1ccc(O)cc1O)CC2=O`, the survival at 25 µg/mL in the data set with Ancylostoma ceylanicum [1] turned out to be 100%; in the data set on Ancylostoma ceylanicum [2], 100%; in the data set on Ancylostoma ceylanicum [3] it was 90%; in the data set with Ancylostoma ceylanicum [4] it was 80%; in the data set with Ancylostoma ceylanicum [6], 80%. The Ratio in data set [5] lay within 0.8 to 1.
As for `Oc1ccc2c(c1)OC[C@@H]1c3cc4c(cc3O[C@H]21)OCO4` [(+)-MAACKIAIN], the Activity with Ancylostoma ceylanicum [7] was determined as 80%. Besides, the survival at 25 µg/mL in the data set with Ancylostoma ceylanicum [1] was found to be 100%; in the data set with Ancylostoma ceylanicum [2] it was 93%; with Ancylostoma ceylanicum [3], 83%; with Ancylostoma ceylanicum [4], 73%; with Ancylostoma ceylanicum [6], 80%. In addition, the Ratio in data set [5] is reported as 1.
Regarding `COc1cc2c(cc1OC)[C@@H]1C(=O)c3ccc4c(c3O[C@@H]1CO2)C=CC(C)(C)O4` [DEGUELIN], the survival at 25 µg/mL in the data set with Ancylostoma ceylanicum [1] was 100%; in the data set on Ancylostoma ceylanicum [2], 50%; with Ancylostoma ceylanicum [3], 40%; in the data set on Ancylostoma ceylanicum [4] it was 0%; with Ancylostoma ceylanicum [6], 0%. Besides, the Ratio in data set [5] was in the range of 0.8 to 1.
Take `CC(C)=CCc1c(O)cc(O)c2c1O[C@H](c1ccc(O)cc1O)CC2=O` [LEACHIANONE G]: the survival at 25 µg/mL was found to be 100% in the data set on Ancylostoma ceylanicum [1]; 97% in the data set on Ancylostoma ceylanicum [2]; 93% in the data set with Ancylostoma ceylanicum [3]; 87% in the data set on Ancylostoma ceylanicum [4]; 93% in the data set with Ancylostoma ceylanicum [6]. The Ratio in data set [5] is 0.8 to 1.
A word on the LD50: it is the dose expected to kill half of the subjects tested. High values mean lower toxicity, low ones greater toxicity. In data set [8], `C=C(C)[C@H]1Cc2c(ccc3c2O[C@@H]2COc4cc(OC)c(OC)cc4[C@@H]2C3=O)O1` [ROTENONE] came in with an LD50 of 132 to 1500 mg/kg.
The mortality is the percentage killed. For `COc1cc2c(cc1OC)[C@]1(O)C(=O)c3ccc4c(c3O[C@@H]1CO2)C=CC(C)(C)O4` [TEPHROSIN], the survival at 25 µg/mL in the data set with Ancylostoma ceylanicum [1] was 77%; in the data set on Ancylostoma ceylanicum [2] it was 3%; with Ancylostoma ceylanicum [3], 0%; with Ancylostoma ceylanicum [4] it was 0%; in the data set on Ancylostoma ceylanicum [6] it was 0%. The Ratio in data set [5] is 0.8 to 1. Also, the mortality at 10 µg/mL in the data set with Ancylostoma ceylanicum [9] stood at 100%.

For the origin of these results see ChEMBL document CHEMBL3867451, “Phenolic Metabolites of Dalea ornata Affect Both Survival and Motility of the Human Pathogenic Hookworm Ancylostoma ceylanicum” (J Nat Prod, 2016).
